Here are results for eleven compounds from ChEMBL document CHEMBL1146087, “1,4-Benzodiazepines as inhibitors of respiratory syncytial virus” (J Med Chem, 2006).

As a reminder, the CL/F is the apparent clearance, not corrected for the fraction that reaches the circulation. Usually Cmax stands for the peak of the concentration-time curve. Broadly, the IC50 is the concentration that inhibits the measured activity by half. Read a low IC50 as inhibition by little substance. By Tmax is commonly meant the time from dosing to the highest level. What is called half-life is the time in which the quantity being followed falls by half. A low value points to fast loss. For orientation: clearance means the volume of plasma or blood freed of the substance per unit of time. Read a low clearance as inefficient removal. A word on the bioavailability: it is the share of a dose that reaches the circulation, judged against a reference dose that is usually intravenous. A higher bioavailability goes with good availability.

Series [1] in a line: Apparent oral clearance in Sprague-Dawley rat at 20 mg/kg, po. The format is ADME, organism-based. On the set-up: dose 20 mg/kg, route oral. The conditions noted are these: in vivo.
Series [2] is described as follows: Cmax in Sprague-Dawley rat at 20 mg/kg, po. More on the design: dose 20 mg/kg, route oral. The format is ADME, organism-based. Conditions: in vivo.
The test system of series [3] is Respiratory syncytial virus. The experiment in a line: Antiviral activity against RSV RSS in Hep2 cells by whole cell XTT assay. Format: functional, organism-based. Conditions: human respiratory syncytial virus, HEp-2. Summed up:
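Primary whole-cell assay with XTT read-out of infected cells. Parallel cultures without virus were run to measure compound cytotoxicity. IC50 values were derived.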
In general terms: Tetrazolium dyes change colour on reduction, which living cells bring about.

Series [4] concerns HEp-2. The series is described as follows: Cytotoxicity against Hep2 cell at 50 uM. The conditions noted are these: Homo sapiens. Format: functional, cell-based. An outline of the steps: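 Run alongside the whole-cell antiviral XTT assay, without virus, to measure compound toxicity to the cells. The read-out is XTT.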
Series [5] is described as follows: Tmax in Sprague-Dawley rat at 20 mg/kg, po. Format: ADME, organism-based. More on the design: dose 20 mg/kg, route oral. Conditions: in vivo.
Series [6] is described as follows: Half life in Sprague-Dawley rat at 20 mg/kg, po. Format: ADME, organism-based. More on the design: dose 20 mg/kg, route oral. Conditions: in vivo.
The subject of series [7] is Rattus norvegicus. The experiment in a line: Volume of distribution in Sprague-Dawley rat at 20 mg/kg, po. The format is ADME, organism-based. More on the design: dose 20 mg/kg, route oral. The conditions noted are these: in vivo.
The nature of series [8]: Half life in Sprague-Dawley rat at 2 mg/kg, iv. Format: ADME, organism-based. More on the design: dose 2 mg/kg, route intravenous. The conditions noted are these: in vivo.
The nature of series [9]: Cmax in Sprague-Dawley rat at 2 mg/kg, po. Conditions: in vivo. Format: ADME, organism-based. More on the design: dose 2 mg/kg, route oral.
Series [10] can be described thus: Tmax in Sprague-Dawley rat at 2 mg/kg, iv. The conditions noted are these: in vivo. Format: ADME, organism-based. On the set-up: dose 2 mg/kg, route intravenous.
Series [11] in a line: Volume of distribution in Sprague-Dawley rat at 2 mg/kg, iv. The conditions noted are these: in vivo, read-out: Vdss. The format is ADME, organism-based. On the set-up: dose 2 mg/kg, route intravenous.
The nature of series [12]: Cmax in Sprague-Dawley rat at 2 mg/kg, iv. The format is ADME, organism-based. More on the design: dose 2 mg/kg, route intravenous. Conditions: in vivo.
Series [13] is described as follows: Clearance in Sprague-Dawley rat at 2 mg/kg, iv. The conditions noted are these: in vivo. More on the design: dose 2 mg/kg, route intravenous. Format: ADME, organism-based.
Series [14] in a line: Oral bioavailability in Sprague-Dawley rat at 2 mg/kg, po. The conditions noted are these: in vivo. The format is ADME, organism-based.
Series [15] is described as follows: Tmax in Sprague-Dawley rat at 2 mg/kg, po. Format: ADME, organism-based. More on the design: dose 2 mg/kg, route oral. Conditions: in vivo.
Series [16] deals with Respiratory syncytial virus. The experiment in a line: Antiviral activity against RSV RSS in Hep2 cells by plaque assay. Format: functional, organism-based. Conditions: human respiratory syncytial virus, HEp-2.
Series [17] deals with Respiratory syncytial virus. The series is described as follows: Antiviral activity against RSV B in Hep2 cells by plaque assay. Format: functional, organism-based. Conditions: human respiratory syncytial virus, HEp-2.
Series [18] relates to Respiratory syncytial virus. The experiment in a line: Antiviral activity against RSV Long in Hep2 cells by plaque assay. Format: functional, organism-based. The conditions noted are these: human respiratory syncytial virus, HEp-2.
Series [19] relates to Respiratory syncytial virus. The experiment in a line: Antiviral activity against RSV B in Hep2 cells by ELISA. The format is functional, organism-based. The conditions noted are these: human respiratory syncytial virus, HEp-2. Background: In an ELISA, binding on a coated surface is turned into a signal by an enzyme label.
The subject of series [20] is Rattus norvegicus. The series is described as follows: Volume of distribution in Sprague-Dawley rat at 25 mg/kg, po. Format: ADME, organism-based. On the set-up: dose 25 mg/kg, route oral. Conditions: in vivo.
Series [21] can be described thus: Apparent oral clearance in Sprague-Dawley rat at 2 mg/kg, po. Format: ADME, organism-based. More on the design: dose 2 mg/kg, route oral. The conditions noted are these: in vivo.
Series [22] is described as follows: Half life in Sprague-Dawley rat at 25 mg/kg, po. More on the design: dose 25 mg/kg, route oral. Conditions: in vivo. Format: ADME, organism-based.
A short description of series [23]: Tmax in Sprague-Dawley rat at 25 mg/kg, po. Format: ADME, organism-based. On the set-up: dose 25 mg/kg, route oral. Conditions: in vivo.
Series [24] relates to Rattus norvegicus. The experiment in a line: Volume of distribution in Sprague-Dawley rat at 2 mg/kg, po. Format: ADME, organism-based. More on the design: dose 2 mg/kg, route oral. The conditions noted are these: in vivo.
A short description of series [25]: Apparent oral clearance in Sprague-Dawley rat at 25 mg/kg, po. The format is ADME, organism-based. On the set-up: dose 25 mg/kg, route oral. Conditions: in vivo.
A short description of series [26]: Half life in Sprague-Dawley rat at 2 mg/kg, po. Format: ADME, organism-based. More on the design: dose 2 mg/kg, route oral. The conditions noted are these: in vivo.
A short description of series [27]: Cmax in Sprague-Dawley rat at 25 mg/kg, po. The format is ADME, organism-based. More on the design: dose 25 mg/kg, route oral. Conditions: in vivo.
The test system of series [28] is Respiratory syncytial virus. The series is described as follows: Antiviral activity against RSV RSS in Hep2 cells by ELISA. Format: functional, organism-based. Conditions: human respiratory syncytial virus, HEp-2.
Series [29] has as its system Respiratory syncytial virus. The experiment in a line: Antiviral activity against RSV Long in Hep2 cells by ELISA. Format: functional, organism-based. Conditions: human respiratory syncytial virus, HEp-2.
The subject of series [30] is Respiratory syncytial virus. The experiment in a line: Antiviral activity against RSV A2 in Hep2 cells by plaque assay. The format is functional, organism-based. The conditions noted are these: human respiratory syncytial virus, A2, HEp-2.

With `COc1ccc(F)cc1C(=O)NC1N=C(c2ccccc2)c2ccccc2NC1=O` (stereo unspecified), in [1], the apparent clearance CL/F stood at 981 mL/min/kg. Besides, the peak level in series [2] (Cmax) was 10.3 ng/mL. Besides, half-maximal inhibition in [3] (IC50) was put at 1500 nM. In series [4], the Activity result was “Not toxic”. The Tmax in [5] was determined as 3.33 h.

For `COc1cc(Cl)ccc1C(=O)NC1N=C(c2ccccc2)c2ccccc2NC1=O` (stereo unspecified), in series [1], the CL/F turned out to be 288 mL/min/kg. Besides, the Cmax in series [2] turned out to be 273 ng/mL. In [3], this compound came in with a concentration for half-maximal inhibition (IC50) of 5900 nM. In addition, the Activity entry in series [4] is “Not toxic”. Also, the half-life in series [6] was 2.7 h. This compound yielded a Vdss in [7] of 98.3 L/kg. Besides, the time to peak (Tmax) in series [5] was 1 h.

Take `COc1ccccc1C(=O)NC1N=C(c2ccccc2)c2ccccc2NC1=O` (stereo unspecified): in series [3], half-maximal inhibition (IC50) required 2300 nM. The same compound had a half-life in [8] of 0.4 h. Also, in [4], the Activity result is “Not toxic”. The values for the peak concentration (Cmax) in series [9] and in series [12] were 19.3 ng/mL and 798 ng/mL, respectively. Besides, the Tmax in series [10] is 4.8 min; in series [15], 0.8 h. Besides, the Vd in [11] amounted to 2.4 L/kg. In addition, in series [13], the clearance was found to be 71.2 mL/min/kg. The bioavailability in series [14] was found to be 4%.

`CC(=O)NC1N=C(c2ccccc2)c2ccccc2NC1=O` (stereo unspecified): the IC50 in series [16] came out at 7100 nM; in series [17], 3600 nM; in series [18] it was 7200 nM; in [19], 17800 nM; in series [3], 8600 nM; in [28] it was 9300 nM. This compound also displayed an IC50 in series [29] of 17600 nM. For the same compound, the half-life in [8] was 5 h; in [22], 4.4 h; in [26] it was 5.9 h. The Vdss was 2.7 L/kg in series [20] and 4.2 L/kg in series [24]. The CL/F was 4.9 mL/min/kg in series [21] and 7.3 mL/min/kg in series [25]. Further, in series [4], the Activity result was “Not toxic”. Besides, the Cmax came to 616 ng/mL in series [9], 2400 ng/mL in [12] and 7930 ng/mL in [27]. Further, the Tmax in series [10] was 4.8 min; in series [23] it was 1.5 h; in series [15], 2.6 h. In [11], the Vd came out at 2.2 L/kg. The compound further showed a clearance in series [13] of 5.3 mL/min/kg. Moreover, in series [14], the bioavailability was determined as 77%.

As for `O=C(Nc1ccccc1F)NC1N=C(c2ccccc2)c2ccccc2NC1=O` (stereo unspecified), the half-inhibitory concentration (IC50) in series [16] stood at 3000 nM; in [17], 750 nM; in series [18], 2200 nM; in series [19] it was 1900 nM; in series [3], 3300 nM; in series [30], 2800 nM. For the same compound, the IC50 in series [28] stood at 2700 nM; in [29] it was 2500 nM. Further, the half-life was 3.7 h in series [8] and 8.1 h in series [26]. Besides, the Activity entry in series [4] is “Not toxic”. Further, the results for the Cmax in series [9] and in [12] were 386 ng/mL and 1530 ng/mL, respectively. Besides, the values for the time of peak concentration (Tmax) in series [10] and in series [15] were 4.8 min and 2.6 h, respectively. Besides, the Vd in series [11] worked out at 2.5 L/kg. Also, the Vdss in series [24] turned out to be 7.5 L/kg. For the same compound, the bioavailability in series [14] came out at 76%.

Turning to `COc1cc([N+](=O)[O-])ccc1C(=O)NC1N=C(c2ccccc2)c2ccccc2NC1=O` (stereo unspecified), the IC50 in [16] is 1800 nM; in series [17], below 300 nM; in series [18], 900 nM; in series [19], 1300 nM; in series [28], 2500 nM; in [29], 1200 nM. The CL/F in series [1] is 18.8 mL/min/kg. The peak level in series [2] (Cmax) was 1670 ng/mL. In series [4], the Activity entry is “Not toxic”. This compound gave a half-life in series [6] of 5.8 h. The compound further yielded a Vdss in series [7] of 9.8 L/kg. Besides, in series [5], the Tmax was found to be 3 h.

`COc1ccccc1C(=O)NC1N=C(c2ccccc2)c2ccc(C)cc2NC1=O` (stereo unspecified) displayed an IC50 in series [3] of 19200 nM. Moreover, the Activity entry in series [4] was “Not toxic”.

In series [3], `COc1ccccc1C(=O)NC1N=C(c2ccc(C(F)(F)F)cc2)c2ccccc2NC1=O` (stereo unspecified) had an IC50 above 50000 nM. Moreover, the Activity result in series [4] was “Not toxic”.

Turning to `COc1cccc(C(=O)NC2N=C(c3ccccc3)c3ccccc3NC2=O)c1` (stereo unspecified), the IC50 in series [3] was 6600 nM. For the same compound, the Activity entry in [4] is “Not toxic”.

Turning to `O=C(NC1N=C(c2ccccc2)c2ccccc2NC1=O)c1ccco1` (stereo unspecified), half-maximal inhibition in [3] (IC50) required 3200 nM. In series [4], the Activity result is “Not toxic”.

In [3], `CC(C)C(=O)NC1N=C(c2ccccc2)c2ccccc2NC1=O` (stereo unspecified) gave an IC50 of 9500 nM. Further, the Activity entry in [4] was “Not toxic”.
